Series [1] concerns Epidermophyton floccosum. Description: Antidermatophytic activity against Epidermophyton floccosum isolate after 7 days by broth microdilution method. The class given is functional. The conditions noted are these: 168 h. Summed up: (§1)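 Broth microdilution per CLSI in RPMI 1640 with L-glutamine, no bicarbonate, buffered to pH 7.0 with 0.165 M MOPS, filter-sterilized. Test dilution series 128-0.0625 μg mL⁻¹; sterility and growth (inoculum) controls on each plate. Wells inoculated, incubated 28°C for 7 days, read visually with an inverted mirror; MIC recorded. Triplicate.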
(In general: Broth dilution looks for growth in wells or tubes with falling amounts of substance.)

The subject of series [2] is Epidermophyton floccosum. Description: Antidermatophytic activity against Epidermophyton floccosum RSKK 3027 after 7 days by broth microdilution method. The class given is functional. The conditions noted are these: RSKK 3027, 168 h. Summed up:
as §1

For series [3], the system named is Nannizzia gypsea. Description: Antidermatophytic activity against Microsporum gypseum isolate after 7 days by broth microdilution method. The class given is functional. The conditions noted are these: 168 h. Summed up:
as §1

The nature of series [4]: Antidermatophytic activity against Trichophyton mentagrophytes var. erinacei NCPF 375 after 7 days by broth microdilution method. The class given is functional. The conditions noted are these: Arthroderma benhamiae. The gist of the method: as §1
Series [5] can be described thus: Cytotoxicity against human MRC5 cells. The class given is cell-based. The conditions noted are these: read-out: MNCC. Summed up: (§2)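 Maximum non-toxic concentration (MNTC) determined in HeLa and MRC-5 cells by a previously described method, based on cellular morphological alteration.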
The test system of series [6] is Nannizzia gypsea. Briefly: Antidermatophytic activity against Microsporum gypseum NCPF 580 after 7 days by broth microdilution method. The conditions noted are these: NCPF 580, 168 h. The class given is functional. The gist of the method: as §1
Series [7] can be described thus: Antidermatophytic activity against Trichophyton mentagrophytes var. erinacei isolate after 7 days by broth microdilution method. The class given is functional. The conditions noted are these: Arthroderma benhamiae. The gist of the method: as §1
Series [8] is described as follows: Cytotoxicity against human HeLa cells. The class given is cell-based. The conditions noted are these: read-out: MNCC. Summed up:
as §2

This is an account of results in ChEMBL document CHEMBL2390844, “Evaluation of bioactivities of chlorokojic acid derivatives against dermatophytes couplet with cytotoxicity” (Bioorg Med Chem Lett, 2013).

Converted amounts (≈) assume the structure as drawn.

In general, MIC refers to the lowest concentration that inhibits growth of the organism. Regarding `Cc1ccccc1CN1CCN(Cc2oc(CCl)cc(=O)c2O)CC1`, the MIC in series [1] is 32 µg/mL (≈ 88.2 µM); in series [2], 16 µg/mL (≈ 44.1 µM); in series [3], 32 µg/mL (≈ 88.2 µM); in series [4] it was 16 µg/mL (≈ 44.1 µM); in series [6], 16 µg/mL (≈ 44.1 µM); in series [7] it was 32 µg/mL (≈ 88.2 µM). Further, the MNTC in series [5] and in series [8] was at least 512 µg/mL throughout.
In the case of `O=c1cc(CCl)oc(CN2CCN(c3ccccc3)CC2)c1O`, the MIC in series [1] was determined as 8 µg/mL (≈ 23.9 µM); in series [2] it was 4 µg/mL (≈ 11.9 µM); in series [3], 8 µg/mL (≈ 23.9 µM); in series [4], 8 µg/mL (≈ 23.9 µM); in series [6], 8 µg/mL (≈ 23.9 µM); in series [7], 16 µg/mL (≈ 47.8 µM). The MNTC in series [5] and in series [8] was at least 256 µg/mL throughout.
Take `O=c1cc(CCl)oc(CN2CCN(Cc3ccccc3)CC2)c1O`: the MIC in series [1] is 32 µg/mL (≈ 91.7 µM); in series [2], 16 µg/mL (≈ 45.9 µM); in series [3], 32 µg/mL (≈ 91.7 µM); in series [4], 16 µg/mL (≈ 45.9 µM); in series [6] it was 16 µg/mL (≈ 45.9 µM); in series [7], 32 µg/mL (≈ 91.7 µM). In addition, the MNTC in series [5] and in series [8] was at least 512 µg/mL each time.
Consider `N#CC1(c2ccccc2)CCN(Cc2oc(CCl)cc(=O)c2O)CC1`, for which the MIC was 32 µg/mL (≈ 89.2 µM) in series [1]; 16 µg/mL (≈ 44.6 µM) in series [2]; 32 µg/mL (≈ 89.2 µM) in series [3]; 16 µg/mL (≈ 44.6 µM) in series [4]; 16 µg/mL (≈ 44.6 µM) in series [6]; 32 µg/mL (≈ 89.2 µM) in series [7]. The MNTC in series [5] and in series [8] was at least 256 µg/mL each time.
In the case of `O=c1cc(CCl)oc(CN2CCN(C3CCCCC3)CC2)c1O`, the MIC in series [1] was 32 µg/mL (≈ 93.9 µM); in series [2] it was 16 µg/mL (≈ 46.9 µM); in series [3] it was 32 µg/mL (≈ 93.9 µM); in series [4], 16 µg/mL (≈ 46.9 µM); in series [6], 16 µg/mL (≈ 46.9 µM); in series [7] it was 16 µg/mL (≈ 46.9 µM). Moreover, the MNTC in series [5] and in series [8] was at least 512 µg/mL each time.
With `CN(C/C=C/C#CC(C)(C)C)Cc1cccc2ccccc12` [TERBINAFINE], the MIC in series [1] was 0.5 µg/mL (≈ 1.72 µM); in series [2] it was 0.25 µg/mL (≈ 0.858 µM); in series [3], 0.5 µg/mL (≈ 1.72 µM); in series [4] it was 0.125 µg/mL (≈ 0.429 µM); in series [6] it was 0.25 µg/mL (≈ 0.858 µM); in series [7], 0.25 µg/mL (≈ 0.858 µM).
Regarding `O=c1cc(CCl)oc(CN2CCN(c3ccc([N+](=O)[O-])cc3)CC2)c1O`, the MIC worked out at 32 µg/mL (≈ 84.3 µM) in series [1]; 16 µg/mL (≈ 42.1 µM) in series [2]; 32 µg/mL (≈ 84.3 µM) in series [3]; 16 µg/mL (≈ 42.1 µM) in series [4]; 16 µg/mL (≈ 42.1 µM) in series [6]; 32 µg/mL (≈ 84.3 µM) in series [7]. The MNTC in series [5] and in series [8] was at least 512 µg/mL in each case.
As to `O=c1cc(CCl)oc(CN2CCN(CC3CCCCC3)CC2)c1O`, the MIC in series [1] was 8 µg/mL (≈ 22.5 µM); in series [2], 4 µg/mL (≈ 11.3 µM); in series [3], 8 µg/mL (≈ 22.5 µM); in series [4], 4 µg/mL (≈ 11.3 µM); in series [6] it was 4 µg/mL (≈ 11.3 µM); in series [7], 8 µg/mL (≈ 22.5 µM). For the same compound, the figures for the MNTC in series [5] and in series [8] were at least 512 µg/mL and at least 256 µg/mL, respectively.
Turning to `O=c1cc(CCl)oc(CN2CC=C(c3ccccc3)CC2)c1O`, the MIC in series [1] turned out to be 16 µg/mL (≈ 48.2 µM); in series [2], 8 µg/mL (≈ 24.1 µM); in series [3], 16 µg/mL (≈ 48.2 µM); in series [4] it was 8 µg/mL (≈ 24.1 µM); in series [6], 8 µg/mL (≈ 24.1 µM); in series [7], 16 µg/mL (≈ 48.2 µM). In addition, the MNTC in series [5] and in series [8] was at least 256 µg/mL throughout.
For `Cc1cccc(CN2CCN(Cc3oc(CCl)cc(=O)c3O)CC2)c1`, the MIC is 32 µg/mL (≈ 88.2 µM) in series [1]; 16 µg/mL (≈ 44.1 µM) in series [2]; 32 µg/mL (≈ 88.2 µM) in series [3]; 16 µg/mL (≈ 44.1 µM) in series [4]; 16 µg/mL (≈ 44.1 µM) in series [6]; 16 µg/mL (≈ 44.1 µM) in series [7]. Also, the MNTC in series [5] and in series [8] was at least 512 µg/mL in each case.
On to `Cc1cccc(N2CCN(Cc3oc(CCl)cc(=O)c3O)CC2)c1C`, for which the MIC in series [1] is 16 µg/mL (≈ 44.1 µM); in series [2] it was 8 µg/mL (≈ 22 µM); in series [3], 16 µg/mL (≈ 44.1 µM); in series [4], 4 µg/mL (≈ 11 µM); in series [6], 8 µg/mL (≈ 22 µM); in series [7], 8 µg/mL (≈ 22 µM). In addition, the MNTC in series [5] and in series [8] was at least 256 µg/mL each time.
As to `O=c1cc(CCl)occ1O`, the MIC is 16 µg/mL (≈ 99.7 µM) in series [1]; 8 µg/mL (≈ 49.8 µM) in series [2]; 4 µg/mL (≈ 24.9 µM) in series [3]; 4 µg/mL (≈ 24.9 µM) in series [4]; 2 µg/mL (≈ 12.5 µM) in series [6]; 8 µg/mL (≈ 49.8 µM) in series [7]. For the same compound, the MNTC in series [5] and in series [8] was at least 256 µg/mL throughout.
On to `O=c1cc(CCl)oc(CN2CCN(Cc3c(Cl)cccc3Cl)CC2)c1O`, for which the MIC in series [1] amounted to 8 µg/mL (≈ 19.2 µM); in series [2] it was 4 µg/mL (≈ 9.58 µM); in series [3], 8 µg/mL (≈ 19.2 µM); in series [4] it was 4 µg/mL (≈ 9.58 µM); in series [6] it was 4 µg/mL (≈ 9.58 µM); in series [7], 8 µg/mL (≈ 19.2 µM). Besides, the MNTC was at least 512 µg/mL in series [5] and at least 256 µg/mL in series [8].
Consider `O=c1cc(CCl)oc(CN2CCN(c3ccc(F)cc3)CC2)c1O`, for which the MIC stood at 16 µg/mL (≈ 45.4 µM) in series [1]; 8 µg/mL (≈ 22.7 µM) in series [2]; 16 µg/mL (≈ 45.4 µM) in series [3]; 8 µg/mL (≈ 22.7 µM) in series [4]; 8 µg/mL (≈ 22.7 µM) in series [6]; 8 µg/mL (≈ 22.7 µM) in series [7]. In addition, the MNTC in series [5] is at least 128 µg/mL.
